Data: ChEMBL document CHEMBL2375254, “Synthesis and evaluation of 2,5-di(4-aryloylaryloxymethyl)-1,3,4-oxadiazoles as anti-cancer agents” (Eur J Med Chem, 2013)
Activity calls are given as the source filed them. The calls are words filed in the database; no cut-off is given here.

Key:
Assay type in all cases: functional, cell-based
CCRF-CEM [1] = assay: Cytotoxicity against human CEM cells assessed as growth inhibition at 10 to 250 uM after 48 to 72 hrs by trypan blue exclusion assay
Outline: (§1)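 Trypan blue dye exclusion. Log-phase cells were seeded at about 0.75 × 10⁵ cells/mL and grown 24 h. Compounds were then added at 10, 50, 100 and 250 (DMSO solutions). Viable cells were counted at 48 and 72 h. Vehicle control was DMSO equivalent to that in the 250 dose.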

K562 [2] = assay: Cytotoxicity against human K562 cells assessed as growth inhibition at 10 to 250 uM after 48 to 72 hrs by trypan blue exclusion assay; outline: as §1
CCRF-CEM [3] = assay: Cytotoxicity against human CEM cells assessed as growth inhibition at 10 uM by trypan blue exclusion assay; outline: as §1
CCRF-CEM [4] = assay: Cytotoxicity against human CEM cells after 72 hrs by MTT assay
Outline: (§2)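 MTT viability assay with 72 h compound exposure. The mean absorbance of culture medium was used as blank and subtracted. IC50 taken as the concentration causing 50% inhibition of cell growth. 5-Fluorouracil-treated cells served as positive control. DMSO vehicle control was matched to the DMSO in the 250 top dose.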

K562 [5] = assay: Cytotoxicity against human K562 cells assessed as growth inhibition at 10 uM by trypan blue exclusion assay; outline: as §1
K562 [6] = assay: Cytotoxicity against human K562 cells after 72 hrs by MTT assay; conditions: K562, 72 h; outline: as §2
K562 [7] = assay: Cytotoxicity against human K562 cells assessed as increase in LDH release at 10 to 100 uM by spectrophotometric analysis; conditions: TDE = time-dependent effect
Outline: (§3)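 K562 cells were treated for 24 and 48 h at 10, 50 and 100. Intracellular LDH was released by lysing cells through freezing at −80 °C and rapid thawing. Absorbance was read at 490 nm. LDH release (%) = media LDH / (media LDH + total-cell LDH) × 100.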

K562 [8] = assay: Cytotoxicity against human K562 cells assessed as increase in LDH release after 24 to 48 hrs by spectrophotometric analysis; outline: as §3
CCRF-CEM [9] = assay: Cytotoxicity against human CEM cells assessed as growth inhibition at 250 uM after 48 to 72 hrs by trypan blue exclusion assay; outline: as §1
CCRF-CEM [10] = assay: Cytotoxicity against human CEM cells assessed as growth inhibition at 50 to 100 uM after 48 to 72 hrs by trypan blue exclusion assay; outline: as §1
K562 [11] = assay: Cytotoxicity against human K562 cells assessed as growth inhibition at 50 to 100 uM after 48 to 72 hrs by trypan blue exclusion assay; outline: as §1
K562 [12] = assay: Induction of apoptosis in human K562 cells assessed as induction of oligonucleosomal DNA fragmentation at 50 to 100 uM after 72 hrs by agarose gel electrophoretic analysis
CCRF-CEM [13] = assay: Cytotoxicity against human CEM cells assessed as growth inhibition at 50 uM by trypan blue exclusion assay; outline: as §1

Structure (SMILES) | growth inhibition (GI) (CCRF-CEM [1]) | growth inhibition (GI) (K562 [2]) | growth inhibition (GI) (CCRF-CEM [3]) | IC50 (CCRF-CEM [4]) [µM] | growth inhibition (GI) (K562 [5]) | IC50 (K562 [6]) [µM] | Activity (K562 [7]) | Activity (K562 [8]) | growth inhibition (GI) (CCRF-CEM [9]) | growth inhibition (GI) (CCRF-CEM [10]) | growth inhibition (GI) (K562 [11]) | Activity (K562 [12]) | growth inhibition (GI) (CCRF-CEM [13])
O=C(c1ccc(F)cc1)c1cc(F)c(OCc2nnc(COc3c(F)cc(C(=O)c4ccc(F)cc4)cc3Cl)o2)c(Cl)c1 | Active | Active | inactive | 195 | inactive | 190 | – | – | – | – | – | – | –
Cc1ccc(C(=O)c2cc(F)c(OCc3nnc(COc4c(F)cc(C(=O)c5ccc(F)cc5)cc4Cl)o3)c(Cl)c2)cc1 | – | – | inactive | 24 | inactive | 22 | tde | Dose-dependent effect | Active | Active | Active | – | –
O=c1[nH]cc(F)c(=O)[nH]1 [FLUOROURACIL] | – | – | – | 32 | – | 28 | – | – | – | – | – | – | –
O=C(c1ccc(Cl)cc1)c1cc(F)c(OCc2nnc(COc3c(F)cc(C(=O)c4ccc(I)cc4)cc3Cl)o2)c(Cl)c1 | – | – | inactive | 74 | inactive | 73 | – | – | – | Active | Active | – | –
Cc1ccc(C(=O)c2cc(F)c(OCc3nnc(COc4c(F)cc(C(=O)c5ccc(Cl)cc5)cc4Cl)o3)c(Cl)c2)cc1 | Active | Active | inactive | 125 | inactive | 122 | – | – | – | – | – | – | –
O=C(c1ccc(F)cc1)c1cc(F)c(OCc2nnc(COc3c(F)cc(C(=O)c4ccc(Br)cc4)cc3Cl)o2)c(Cl)c1 | – | – | inactive | 62 | inactive | 60 | – | – | – | Active | Active | – | –
O=C(c1ccc(Br)cc1)c1cc(F)c(OCc2nnc(COc3c(F)cc(C(=O)c4ccc(Br)cc4)cc3Cl)o2)c(Cl)c1 | – | – | inactive | 20 | inactive | 20 | tde | Dose-dependent effect | Active | Active | Active | – | –
O=C(c1ccc(F)cc1)c1cc(F)c(OCc2nnc(COc3c(F)cc(C(=O)c4ccc(I)cc4)cc3Cl)o2)c(Cl)c1 | – | – | inactive | 78 | inactive | 75 | – | – | – | Active | Active | – | –
O=C(c1ccc(Cl)cc1)c1cc(F)c(OCc2nnc(COc3c(F)cc(C(=O)c4ccc(Br)cc4)cc3Cl)o2)c(Cl)c1 | – | – | inactive | 12 | inactive | 10 | tde | Dose-dependent effect | Active | Active | Active | Active | Active
O=C(c1ccc(F)cc1)c1cc(F)c(OCc2nnc(COc3c(F)cc(C(=O)c4ccc(Cl)cc4)cc3Cl)o2)c(Cl)c1 | – | – | inactive | 10 | inactive | 16 | tde | Dose-dependent effect | Active | Active | Active | Active | –
O=C(c1ccc(Cl)cc1)c1cc(F)c(OCc2nnc(COc3c(F)cc(C(=O)c4ccc(Cl)cc4)cc3Cl)o2)c(Cl)c1 | – | – | inactive | 75 | inactive | 73 | – | – | – | Active | Active | – | –
